Bioassay records: PubChem, several laboratories
The list is not random: actives were taken first. Their share in the collection is about 6.7%.
PREPL inh: human PREPL enzyme inhibition; Q4J6C6; recombinant PREPL, fluorescence polarization activity-based probe; inhibition, % at 5.96 µM; 0.68% of 320,000 active; AID 2751; in the data active = inhibition above about 43%
Target sequence (Q4J6C6 whole entry, looked up): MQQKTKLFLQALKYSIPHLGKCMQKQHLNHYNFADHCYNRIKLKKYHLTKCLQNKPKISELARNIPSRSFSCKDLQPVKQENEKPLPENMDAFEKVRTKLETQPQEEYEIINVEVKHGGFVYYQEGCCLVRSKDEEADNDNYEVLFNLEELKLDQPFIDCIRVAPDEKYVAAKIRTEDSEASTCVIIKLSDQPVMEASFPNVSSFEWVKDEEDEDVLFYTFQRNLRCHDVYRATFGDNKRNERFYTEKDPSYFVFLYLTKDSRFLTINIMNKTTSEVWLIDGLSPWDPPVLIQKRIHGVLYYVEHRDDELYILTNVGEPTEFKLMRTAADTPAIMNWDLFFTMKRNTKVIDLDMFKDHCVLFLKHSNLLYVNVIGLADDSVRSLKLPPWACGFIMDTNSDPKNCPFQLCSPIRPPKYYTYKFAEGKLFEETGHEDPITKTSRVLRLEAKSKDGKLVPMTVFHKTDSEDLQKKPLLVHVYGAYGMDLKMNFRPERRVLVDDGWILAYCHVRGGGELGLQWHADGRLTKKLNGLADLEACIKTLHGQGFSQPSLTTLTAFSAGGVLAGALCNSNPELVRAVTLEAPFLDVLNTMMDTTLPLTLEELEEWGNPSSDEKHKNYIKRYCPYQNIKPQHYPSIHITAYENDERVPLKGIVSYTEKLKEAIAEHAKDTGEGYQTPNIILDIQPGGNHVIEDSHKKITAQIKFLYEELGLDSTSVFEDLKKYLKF
GRIN3A LBD mod: modulates the human NR3A ligand-binding domain; 2.5% of 340,000 active; Tm shift relative to glycine control, % at 25 µM; NR3A LBD differential scanning fluorimetry, Tm shift; 0% = protein alone, 100% = glycine-bound protein;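 active = melting temperature shift of at least 10% of the positive control shift, at one fixed dose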
T cruzi inh: T. cruzi replication inhibition; T. cruzi beta-gal in NIH3T3, luminescence, 90 h; inhibition, % (concentration not given with the values); 1.4% of 300,000 active; AID 1885;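 active = mean inhibition across valid replicates above about 55%, limit read from the data; inconclusive = mean below that limit but half or more replicates reach it; inactive = mean below it, under half of replicates reach it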;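 note: signal also drops with host cell toxicity which is not excluded here; higher percent means less beta-gal luminescence so fewer parasites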
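assay system = mouse NIH/3T3 fibroblasts infected with β-gal-expressing T. cruzi Tulahuen C4 | input = 5,000 NIH/3T3 host cells per well | buffer or medium = DMEM plus 2% FBS | timing = 3 h host attachment, then at least 90 h co-culture | measured by = GalScreen luminescence, 60 min | evaluation = luminescence reflecting intracellular parasite burden, expressed as percent inhibition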
CHOP inh: blocks CHOP induction under ER stress | inhibition, % at 10 µM | CHO-K1 CHOP-promoter luciferase, tunicamycin-induced, 15-18 h | 3.8% of 220,000 active;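 active = compounds that reduced the stress-induced luciferase reporter signal by more than about 70% of percent inhibition, limit read from the data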
Beta cell apopt: blocks beta cell apoptosis; INS-1E cytokine-induced death, ATP luminescence, 48 h; percent of positive-control rescue, neutral wells zero; protection from apoptosis, % (concentration not given with the values); 0.8% of 300,000 active; AID 435005;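 active = Every replicate reaches about 75%, or at least half do and their mean reaches it too, limit read from the data; inconclusive = At least half of replicates reach the limit but their mean does not; inactive = Under half of replicates reach the limit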;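 note: higher means more ATP so stronger rescue from cytokine killing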
CSC inhib: cancer stem cell inhibition; cancer stem cell-like cells viability, luminescence; inhibition, % at 7.5 µM; AID 2717; 1.1% of 300,000 active; in the data active = inhibition above about 75%; inconclusive = no clear call, values can overlap the other calls; tested in HMLE shEcad cells
A number is an active result.

How did O=C(/C=C/c1ccccc1)Nc1ccc(NC(=O)c2cccs2)cc1 do in these assays?
PREPL inh: inactive; GRIN3A LBD mod: 29; T cruzi inh: inactive; CHOP inh: inactive; Beta cell apopt: inactive; CSC inhib: inactive

What do the screens show for `COc1cccc(C(=O)OCC(=O)NCCCc2ccccc2)c1`?
PREPL inh: inactive; GRIN3A LBD mod: inactive; T cruzi inh: inactive; Beta cell apopt: inactive; CSC inhib: inactive

What do the screens show for `COc1ccc(C(=O)NCC(c2cccnc2)N2CCN(c3ccc(F)cc3)CC2)cc1OC` (centres undefined)?
PREPL inh: inactive; GRIN3A LBD mod: inactive; CHOP inh: inactive; Beta cell apopt: inactive; CSC inhib: inactive

Results for Cc1occc1-c1nnc(SCC(=O)Nc2nc(-c3ccccc3)cs2)o1 ?
PREPL inh: inactive; GRIN3A LBD mod: inactive; T cruzi inh: inactive; CHOP inh: 72; Beta cell apopt: inactive; CSC inhib: inactive

Results for CCCCn1c(=O)c(CCC(=O)OCC(=O)NCc2ccc(OC)c(OC)c2)nc2ccccc21 ?
PREPL inh: inactive; GRIN3A LBD mod: inactive; T cruzi inh: inactive; CHOP inh: inactive; Beta cell apopt: inactive

How did C/C(=N\NC(=O)c1ccc(Br)cc1)C1C(=O)c2ccccc2C1=O do in these assays?
PREPL inh: inactive; GRIN3A LBD mod: 14; T cruzi inh: inactive; CHOP inh: inactive; Beta cell apopt: inactive; CSC inhib: inconclusive

Results for CCc1cccc(Nc2c([N+](=O)[O-])cc(C(=O)N3CC(=O)Nc4ccccc43)cc2[N+](=O)[O-])c1 ?
PREPL inh: inactive; GRIN3A LBD mod: inactive; T cruzi inh: 77; CHOP inh: inactive; Beta cell apopt: inactive

How did O=C(COC(=O)/C=C/c1ccc(OC(F)F)cc1)NC1CCCCCC1 do in these assays?
PREPL inh: inactive; GRIN3A LBD mod: inactive; Beta cell apopt: inactive

What do the screens show for `CCN(Cc1ccccc1)S(=O)(=O)c1ccc(C(=O)N(CCCN(C)C)c2nc3c(C)c(C)ccc3s2)cc1`?
PREPL inh: inactive; GRIN3A LBD mod: inactive; T cruzi inh: 60.3; CSC inhib: inactive

How did O=C(NCc1ccccc1)c1c[nH]c2ccc(F)cc2c1=O do in these assays?
PREPL inh: inactive; GRIN3A LBD mod: inactive; T cruzi inh: inactive; Beta cell apopt: inactive; CSC inhib: inactive

How did COc1ccc(C(=O)NC2CCCCCC2)cc1OC1CCN(C(C)=O)CC1 do in these assays?
PREPL inh: inactive; GRIN3A LBD mod: inactive; T cruzi inh: inactive; Beta cell apopt: inactive; CSC inhib: inactive

What do the screens show for `CS(=O)(=O)NC1c2cccc3cccc(c23)C1Sc1nncn1/N=C/c1ccco1` (centres undefined)?
PREPL inh: inactive; GRIN3A LBD mod: 20; T cruzi inh: inactive; CHOP inh: inactive; Beta cell apopt: inactive; CSC inhib: inactive

What do the screens show for `CC(=O)Nc1ccc(S(=O)(=O)NCC(=O)N2CCN(S(=O)(=O)c3cccs3)CC2)cc1`?
PREPL inh: inactive; GRIN3A LBD mod: inactive; Beta cell apopt: inactive

How did Cc1nc(-c2cccc(NC(=O)c3ccc(-n4cccn4)cc3)c2)cs1 do in these assays?
PREPL inh: inactive; GRIN3A LBD mod: 15.9; Beta cell apopt: inactive; CSC inhib: inactive

Results for CCOC(=O)Nc1ccc(C(=O)/C=C/c2ccccc2)cc1 ?
PREPL inh: inactive; GRIN3A LBD mod: inactive; T cruzi inh: inactive; CHOP inh: inactive; Beta cell apopt: inactive; CSC inhib: inactive

How did COc1cc(C(=O)NCC(=O)N/N=C/c2ccc(-c3cccc([N+](=O)[O-])c3)o2)cc(OC)c1OC do in these assays?
PREPL inh: inactive; GRIN3A LBD mod: inactive; T cruzi inh: inactive; Beta cell apopt: inactive; CSC inhib: inactive

How did Cc1cccc(Nc2nc(NCc3ccco3)c3ccccc3n2)c1 do in these assays?
PREPL inh: inactive; GRIN3A LBD mod: inactive; T cruzi inh: inactive; CHOP inh: inactive; Beta cell apopt: 91; CSC inhib: 113

How did CCC1CCCCN1c1cc(C)nc2cc(-c3cccc(C)c3)nn12 (centres undefined) do in these assays?
PREPL inh: inactive; GRIN3A LBD mod: inactive; T cruzi inh: inactive; CHOP inh: 87; Beta cell apopt: inactive

What do the screens show for `O=C1COc2ccc(C(=O)COC(=O)c3ccc(Cl)cc3[N+](=O)[O-])cc2N1`?
PREPL inh: inactive; GRIN3A LBD mod: inactive; T cruzi inh: inactive; Beta cell apopt: inactive; CSC inhib: inactive

How did COc1ccc(N(CC(=O)NC2CCCC2)C(=O)CCC(=O)Nc2nc(C)cs2)cc1OC do in these assays?
PREPL inh: inactive; GRIN3A LBD mod: inactive; T cruzi inh: inactive; Beta cell apopt: inactive; CSC inhib: inactive

How did O=C(CSc1nc2ccccc2o1)Nc1nc(-c2ccccc2)cs1 do in these assays?
PREPL inh: inactive; GRIN3A LBD mod: 12; T cruzi inh: inactive; CHOP inh: inactive; Beta cell apopt: inactive; CSC inhib: inactive

Results for CCN(CC)CCCN(C(=O)c1ccco1)c1nc(-c2ccc(Cl)cc2)cs1 ?
PREPL inh: inactive; GRIN3A LBD mod: inactive; T cruzi inh: 59; Beta cell apopt: inactive; CSC inhib: inactive

How did CC1CCCN(CCOCCSc2ccccc2)C1 (centres undefined) do in these assays?
PREPL inh: inactive; GRIN3A LBD mod: inactive; T cruzi inh: 60; CHOP inh: inactive; Beta cell apopt: inactive; CSC inhib: inactive

What do the screens show for `Cc1cc(C)nc(NCc2ccc(Cl)cc2)n1`?
PREPL inh: inactive; GRIN3A LBD mod: inactive; T cruzi inh: inactive; Beta cell apopt: inactive; CSC inhib: inactive

How did Cc1c(C(=O)N2CCC(C(N)=O)CC2)oc2ccc(Br)cc12 do in these assays?
PREPL inh: inactive; GRIN3A LBD mod: inactive; T cruzi inh: inactive; Beta cell apopt: inactive; CSC inhib: inactive

How did CCN1CCN(c2ccc(S(=O)(=O)N3CCCCC3)cc2NC(=O)c2cc3ccccc3o2)CC1 do in these assays?
PREPL inh: inactive; GRIN3A LBD mod: inactive; T cruzi inh: 76; Beta cell apopt: inactive; CSC inhib: inactive

How did CCC(=O)n1nc(-c2ccccc2)nc1NCc1ccccc1 do in these assays?
PREPL inh: inactive; GRIN3A LBD mod: inactive; T cruzi inh: inactive; CHOP inh: 93; Beta cell apopt: inactive; CSC inhib: inactive

How did N/C(=N\OC(=O)c1ccccc1)c1ccccn1 do in these assays?
PREPL inh: inactive; GRIN3A LBD mod: inactive; T cruzi inh: inactive; CHOP inh: 86; Beta cell apopt: inactive; CSC inhib: inactive

What do the screens show for `COCCn1cnc2c(c1=O)c1nc3ccccc3nc1n2/N=C/c1ccc(OC)c(OC)c1`?
PREPL inh: inactive; GRIN3A LBD mod: inactive; T cruzi inh: inactive; CHOP inh: inactive; Beta cell apopt: inactive; CSC inhib: inactive

Results for Cc1cc(C(=O)N2CCCC(N3CCN(c4cccc(Cl)c4)CC3)C2)n(C)n1 (centres undefined) ?
GRIN3A LBD mod: inactive; T cruzi inh: inactive; Beta cell apopt: inactive; CSC inhib: inactive

How did COc1cccc(/C=C(\C#N)C(=O)NC2CCS(=O)(=O)C2)c1 (centres undefined) do in these assays?
PREPL inh: inactive; GRIN3A LBD mod: 13; T cruzi inh: inactive; CHOP inh: inactive; Beta cell apopt: inactive; CSC inhib: inactive

Results for CCCN(C(=O)c1nc2nc(C)cc(C)n2n1)c1c(N)n(Cc2ccccc2)c(=O)[nH]c1=O ?
PREPL inh: inactive; GRIN3A LBD mod: inactive; Beta cell apopt: inactive
